Key:
Type in all cases: functional
Mus musculus [1] = species on record: Mus musculus; assay: Number of survivors of the total treated mice with B-16 melanoma, at 60 days.
How it was run: (§1)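 BDF1 mice were implanted ip with a homogenate from 0.05 g of B-16 melanoma and dosed ip on days 1-9. Cures are survivors over total at 60 days.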

Mus musculus [2] = species on record: Mus musculus; assay: Anticancer activity measured as the number of survivors of the total treated mice with P-388 leukemia at 30 days.
How it was run: (§2)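 BDF1 or CDF1 mice given 10^6 ascitic P-388 leukemia cells ip, then treated ip on days 1, 5 and 9. Cures are survivors over total treated at 30 days.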

Mus musculus [3] = assay: Percent increase in median life span of BDF1 mice with P-388 leukemia administered intraperitoneally
Mus musculus [4] = assay: Percent increase in median life span of BDF1 mice with B-16 melanoma administered intraperitoneally
How it was run: (§3)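 BDF1 mice were implanted ip with a homogenate from 0.05 g of B-16 melanoma. Ip dosing ran on days 1-9, starting 24 h after implant, in dose-response studies following NCI protocols. The read-out was percent increase in life span (ILS). T/C ≥125% was taken as significant.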

Mus musculus [5] = assay: Percent increase in median life span of BDF1 mice with P-388 leukemia at dose 100 mg/kg administered intraperitoneally; settings: BDF1, P388, ip, route intraperitoneal
Mus musculus [6] = species on record: Mus musculus; assay: Cures is the number of survivors of the total treated mice (10) with B-16 melanoma, at 60 days.; how it was run: as §1
Mus musculus [7] = assay: Percent increase in median life span of BDF1 mice with P-388 leukemia at dose 12.5 mg/kg administered intraperitoneally; settings: BDF1, P388, ip, route intraperitoneal
Mus musculus [8] = assay: Percent increase in median life span of BDF1 mice with B-16 melanoma at dose 12.5 mg/kg administered intraperitoneally; settings: BDF1, B16, ip, route intraperitoneal; how it was run: as §3
Mus musculus [9] = species on record: Mus musculus; assay: Cures is the number of survivors of the total treated mice (12) with P-388 leukemia, at 30 days.; how it was run: as §2
Mus musculus [10] = assay: Percent increase in median life span of BDF1 mice with B-16 melanoma at dose 12 mg/kg administered intraperitoneally; settings: BDF1, B16, ip, route intraperitoneal; how it was run: as §3
Mus musculus [11] = assay: Percent increase in median life span of BDF1 mice with B-16 melanoma at dose 6.00 mg/kg administered intraperitoneally; settings: BDF1, B16, ip, route intraperitoneal; how it was run: as §3
Mus musculus [12] = assay: Percent increase in median life span of BDF1 mice with P-388 leukemia at dose 25 mg/kg administered intraperitoneally; settings: BDF1, P388, ip, route intraperitoneal
Mus musculus [13] = assay: Percent increase in median life span of BDF1 mice with B-16 melanoma at dose 50 mg/kg administered intraperitoneally; settings: BDF1, B16, ip, route intraperitoneal; how it was run: as §3
Mus musculus [14] = species on record: Mus musculus; assay: Cures is the number of survivors of the total treated mice (6) with P-388 leukemia, at 30 days.; how it was run: as §2
Mus musculus [15] = assay: Percent increase in median life span of BDF1 mice with B-16 melanoma at dose 3 mg/kg administered intraperitoneally; settings: BDF1, B16, ip, route intraperitoneal; how it was run: as §3
Mus musculus [16] = species on record: Mus musculus; assay: Cures is the number of survivors of the total treated mice (6) with P-388 leukemia, at 60 days.
Mus musculus [17] = species on record: Mus musculus; assay: Cures is the number of survivors of the total treated mice (17) with L-1210 leukemia, at 30 days.
Mus musculus [18] = species on record: Mus musculus; assay: Cures is the number of survivors of the total treated mice (20) with B-16 melanoma, at 60 days.; how it was run: as §1
Mus musculus [19] = species on record: Mus musculus; assay: Cures is the number of survivors of the total treated mice (20) with Colon 26, at 60 days.
Mus musculus [20] = species on record: Mus musculus; assay: Cures is the number of survivors of the total treated mice (42) with P-388 leukemia, at 30 days.; how it was run: as §2
Mus musculus [21] = species on record: Mus musculus; assay: Cures is the number of survivors of the total treated mice (10) with P-388 leukemia, at 30 days.; how it was run: as §2
Mus musculus [22] = species on record: Mus musculus; assay: Cures is the number of survivors of the total treated mice (10) with advanced B-16 melanoma, at 30 days.
Mus musculus [23] = assay: Cures is the number of survivors of the total treated mice (6) with advanced L-1210 leukemia; treatment day +2 iv
How it was run: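 Advanced L-1210 leukemia, treated iv once on day +2 relative to tumor inoculation.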

Mus musculus [24] = assay: Percent increase in median life span of BDF1 mice with B-16 melanoma at dose 6 mg/kg administered intraperitoneally; range 98-122%; 1-9 days of ip treatment relative to tumor inoculation; settings: BDF1, B16, ip, route intraperitoneal; how it was run: as §3
Mus musculus [25] = assay: Percent increase in median life span of BDF1 mice with Colon 26 at dose 6.2 mg/kg administered intraperitoneally; Range is 114-150%; 1, 5, 9 days of ip treatment relative to tumor inoculation; settings: BDF1, Colon 26, ip, 216 h, route intraperitoneal
Mus musculus [26] = assay: Percent increase in median life span of BDF1 mice with L-1210 leukemia at dose 12.5 mg/kg administered intraperitoneally; 1, 5, 9 days of ip treatment relative to tumor inoculation; settings: BDF1, L1210, ip, 216 h, route intraperitoneal
How it was run: (§4)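 BDF1 or CDF1 mice given 10^6 ascitic leukemia cells ip, then dosed ip on days 1, 5 and 9. Read-out is percent increase in life span versus untreated controls. Cures were scored as survivors/total at 30 days; when cures reached 50% or more, the run was extended until a specific ILS could be calculated. T/C ≥125% counted as significant.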

Mus musculus [27] = assay: Percent increase in median life span of BDF1 mice with P-388 leukemia at dose 12.5 mg/kg administered intraperitoneally; 1, 5, 9 days of ip treatment relative to tumor inoculation; settings: BDF1, P388, ip, 216 h, route intraperitoneal; how it was run: as §4
Mus musculus [28] = assay: Percent increase in median life span of BDF1 mice with advanced B-16 melanoma at dose 12.5 mg/kg administered intraperitoneally; 5, 9, 13 days of ip treatment relative to tumor inoculation; settings: BDF1, B16, ip, 312 h, route intraperitoneal
Mus musculus [29] = species on record: Mus musculus; assay: Percent increase in median life span of BDF1 mice with advanced L-1210 leukemia
Mus musculus [30] = assay: Percent increase in median life span of BDF1 mice with advanced P-388 leukemia at dose 12.5 mg/kg administered intraperitoneally; 4, 8, 12 days of ip treatment relative to tumor inoculation; settings: P388, ip, 288 h, route intraperitoneal
Mus musculus [31] = assay: Percent increase in median life span of BDF1 mice with madison lung 109 leukemia administered intraperitoneally
Mus musculus [32] = assay: Percent tumor inhibition at non-lethal dose was determined in BDF1 mice with madison lung 109 leukemia; 1, 5, 9 days of sc treatment relative to tumor inoculation
Mus musculus [33] = assay: Percent increase in median life span of BDF1 mice with B-16 melanoma at dose 1.5 mg/kg administered intraperitoneally; settings: BDF1, B16, ip, route intraperitoneal; how it was run: as §3
Mus musculus [34] = assay: Percent increase in median life span of BDF1 mice with P-388 leukemia at dose 6.25 mg/kg administered intraperitoneally; settings: BDF1, P388, ip, route intraperitoneal

CC(C)(C)c1ccc2c(/C=N/NC3=NCCN3)c3ccccc3c(/C=N/NC3=NCCN3)c2c1.Cl.Cl
Cures (Mus musculus [1]): 0 | Cures (Mus musculus [2]): 0 | ILS (Mus musculus [3]): 0% | ILS (Mus musculus [4]): 0%

CC(C)N(CC/N=C(\S)N/N=C/c1c2ccccc2c(/C=N/N/C(S)=N/CCN(C(C)C)C(C)C)c2ccccc12)C(C)C.Cl.Cl
Cures (Mus musculus [2]): 0 | ILS at 100 mg/kg (Mus musculus [5]): 53%

Cc1ccc2c(/C=N/NC3=NCCN3)c3ccccc3c(/C=N/NC3=NCCN3)c2c1Cl.Cl.Cl
Cures (Mus musculus [2]): 0 | Cures (Mus musculus [6]): 4 | ILS at 12.5 mg/kg (Mus musculus [7]): 130% | ILS at 12.5 mg/kg (Mus musculus [8]): 220%

C(=N\NC1=NCCN1)/C1c2ccccc2C(/C=N/NC2=NCCN2)c2ccccc21.Cl.Cl (stereo not drawn)
Cures (Mus musculus [1]): 0 | ILS at 12.5 mg/kg (Mus musculus [7]): 72% | ILS at 12.5 mg/kg (Mus musculus [8]): 100%

C(=N\NC1=NCCCN1)/c1c2ccccc2c(/C=N/NC2=NCCCN2)c2ccccc12.Cl.Cl
Cures (Mus musculus [9]): 1 | Cures (Mus musculus [1]): 0 | ILS at 12.5 mg/kg (Mus musculus [7]): 82% | ILS at 12 mg/kg (Mus musculus [10]): 106%

CN(C)CCCCC/N=C(\S)N/N=C/c1c2ccccc2c(/C=N/N/C(S)=N/CCCCCN(C)C)c2ccccc12.Cl.Cl
Cures (Mus musculus [1]): 0 | Cures (Mus musculus [2]): 0 | ILS at 6 mg/kg (Mus musculus [11]): 97% | ILS at 25 mg/kg (Mus musculus [12]): 48%

Cl.Cl.S=C(NCCCN1CCOCC1)N/N=C/c1c2ccccc2c(/C=N/NC(=S)NCCCN2CCOCC2)c2ccccc12
Cures (Mus musculus [1]): 0 | Cures (Mus musculus [2]): 0 | ILS at 100 mg/kg (Mus musculus [5]): 53% | ILS at 50 mg/kg (Mus musculus [13]): 75%

Cl.Cl.N=C(N)N/N=C/c1c2ccccc2c(/C=N/N=C(N)N)c2ccccc12
Cures (Mus musculus [14]): 3 | Cures (Mus musculus [1]): 0 | ILS at 25 mg/kg (Mus musculus [12]): 132% | ILS at 3 mg/kg (Mus musculus [15]): 67%

C(=N\NC1=NCCN1)/c1c2ccccc2c(/C=N/NC2=NCCN2)c2c1ccc1ccccc12.Cl.Cl
Cures (Mus musculus [16]): 1 | Cures (Mus musculus [1]): 0 | ILS at 12.5 mg/kg (Mus musculus [7]): 90%

C(=N\NC1=NCCN1)/c1c2ccccc2c(/C=N/NC2=NCCN2)c2ccccc12 [BISANTRENE]
Cures (Mus musculus [17]): 0 | Cures (Mus musculus [18]): 2 | Cures (Mus musculus [19]): 6 | Cures (Mus musculus [20]): 17 | Cures (Mus musculus [14]): 0 | Cures (Mus musculus [21]): 2 | Cures (Mus musculus [22]): 2 | Cures (Mus musculus [23]): 0 | ILS at 6 mg/kg (Mus musculus [24]): 122% | ILS at 6.2 mg/kg (Mus musculus [25]): 114% | ILS at 12.5 mg/kg (Mus musculus [26]): 62% | ILS at 12.5 mg/kg (Mus musculus [27]): 137% | ILS at 12.5 mg/kg (Mus musculus [28]): 54% | ILS (Mus musculus [29]): 48% | ILS at 12.5 mg/kg (Mus musculus [30]): 76% | ILS (Mus musculus [31]): <25% | Inhibition (Mus musculus [32]): 20%

COCC/N=C(\S)N/N=C/c1c2ccccc2c(/C=N/N/C(S)=N/CCOC)c2ccccc12
ILS (Mus musculus [3]): 0%

CN1CCCN=C1N/N=C/c1c2ccccc2c(/C=N/NC2=NCCCN2C)c2ccccc12.Cl.Cl
Cures (Mus musculus [14]): 1 | Cures (Mus musculus [1]): 0 | ILS at 1.5 mg/kg (Mus musculus [33]): 80% | ILS at 6.25 mg/kg (Mus musculus [34]): 148%

CN(C)CCC/N=C(\S)N/N=C/c1c2ccccc2c(/C=N/N/C(S)=N/CCCN(C)C)c2ccccc12.Cl.Cl
Cures (Mus musculus [1]): 0 | Cures (Mus musculus [2]): 0 | ILS at 6 mg/kg (Mus musculus [11]): 77% | ILS at 6.25 mg/kg (Mus musculus [34]): 100%
